# Data published in ChEMBL document CHEMBL3232844, “Synthesis and structure activity relationships of schweinfurthin indoles” (2014).
# Legend:
# Type in all cases: functional
# CCRF-CEM = experiment: Cytotoxicity against human CCRF-CEM cells
# HL-60(TB) = experiment: Cytotoxicity against human HL-60(TB) cells
# Method in brief: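 Tested within the NCI 60-cell-line screen, with GI50 as the read-out. Values are the average of two independent experiments. The lowest concentration tested was 10 nM.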
# MOLT-4 = experiment: Cytotoxicity against human MOLT4 cells
# Method in brief: (§1)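 Tested in a 60-cell-line human tumor panel screen; the read-out is growth inhibition, reported as GI50 for each cell line.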
# SR = experiment: Cytotoxicity against human SR cells
# Method in brief: (§2)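 Cell line run as part of the 60-cell-line screening panel; growth inhibition was reported as a GI50 for each line.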
# A549 = experiment: Cytotoxicity against human A549 cells; method in brief: as §1
# HOP-62 = experiment: Cytotoxicity against human HOP62 cells; method in brief: as §1
# NCI-H226 = experiment: Cytotoxicity against human NCI-H226 cells; method in brief: as §1
# HCC 2998 = experiment: Cytotoxicity against human HCC2998 cells; method in brief: as §1
# HCT-116 = experiment: Cytotoxicity against human HCT116 cells; method in brief: as §1
# HT-29 = experiment: Cytotoxicity against human HT-29 cells; method in brief: as §1
# KM12 = experiment: Cytotoxicity against human KM12 cells; method in brief: as §1
# SF-268 = experiment: Cytotoxicity against human SF268 cells; method in brief: as §1
# SF-295 = experiment: Cytotoxicity against human SF295 cells; method in brief: as §1
# SNB-19 = experiment: Cytotoxicity against human SNB19 cells; method in brief: as §1
# SNB-75 = experiment: Cytotoxicity against human SNB75 cells; method in brief: as §2
# U-251 = experiment: Cytotoxicity against human U251 cells; method in brief: as §2
# LOX IMVI = experiment: Cytotoxicity against human LOXIMVI cells; method in brief: as §1
# M14 = experiment: Cytotoxicity against human M14 cells; method in brief: as §1
# MDA-MB-435 = experiment: Cytotoxicity against human MDA-MB-435 cells; method in brief: as §1
# NCI-H322M = experiment: Cytotoxicity against human NCI-H322M cells; method in brief: as §1
# NCI-H460 = experiment: Cytotoxicity against human NCI-H460 cells; method in brief: as §1
# SK-MEL-2 = experiment: Cytotoxicity against human SK-MEL-2 cells; method in brief: as §1
# SK-MEL-5 = experiment: Cytotoxicity against human SK-MEL-5 cells; method in brief: as §1
# [1] = Cytotoxicity against human UACC257 cells; method in brief: as §2
# [2] = Cytotoxicity against human UACC62 cells; method in brief: as §2
# [3] = Cytotoxicity against human OVCAR3 cells; method in brief: as §1
# [4] = Cytotoxicity against human OVCAR4 cells; method in brief: as §1
# [5] = Cytotoxicity against human OVCAR8 cells; method in brief: as §1
# [6] = Cytotoxicity against human NCI-ADR-RES cells; method in brief: as §1
# SK-OV-3 = experiment: Cytotoxicity against human SKOV3 cells; method in brief: as §1
# 786-0 = experiment: Cytotoxicity against human 786-0 cells; method in brief: as §1
# A498 = experiment: Cytotoxicity against human A498 cells; method in brief: as §1
# ACHN = experiment: Cytotoxicity against human ACHN cells; method in brief: as §1
# CAKI-1 = experiment: Cytotoxicity against human Caki1 cells; method in brief: as §1
# RXF 393 = experiment: Cytotoxicity against human RXF393 cells; method in brief: as §1
# SN12C = experiment: Cytotoxicity against human SN12C cells; method in brief: as §1
# TK-10 = experiment: Cytotoxicity against human TK10 cells; method in brief: as §2
# [7] = Cytotoxicity against human UO31 cells; method in brief: as §2
# PC-3 = experiment: Cytotoxicity against human PC3 cells; method in brief: as §1
# MCF7 = experiment: Cytotoxicity against human MCF7 cells; method in brief: as §1
# MDA-MB-231 = experiment: Cytotoxicity against human MDA-MB-231 cells; method in brief: as §1
# BT-549 = experiment: Cytotoxicity against human BT549 cells; method in brief: as §1
# MDA-MB-468 = experiment: Cytotoxicity against human MDA-MB-468 cells; method in brief: as §1
# [8] = read-out: pLC50 (the source's name) (converted)
structure (smiles),measurement,setting,value
COc1cc(/C=C/c2cc(O)c3ccn(C)c3c2)cc2c1O[C@]1(C)CC[C@@H](O)C(C)(C)[C@H]1C2,GI50,CCRF-CEM,0.38 µM
same,CC50,CCRF-CEM; [8],> 100 µM
same,TGI,CCRF-CEM; read-out: pTGI (converted),> 100 µM
same,GI50,HL-60(TB),1.23 µM
same,CC50,HL-60(TB); [8],> 100 µM
same,TGI,HL-60(TB); read-out: pTGI (converted),58.9 µM
same,GI50,MOLT-4,0.447 µM
same,CC50,MOLT-4; [8],> 100 µM
same,TGI,MOLT-4; read-out: pTGI (converted),10.2 µM
same,GI50,SR,0.468 µM
same,CC50,SR; [8],> 100 µM
same,TGI,SR; read-out: pTGI (converted),> 100 µM
same,GI50,A549,4.9 µM
same,CC50,A549; [8],> 100 µM
same,TGI,A549; read-out: pTGI (converted),64.6 µM
same,GI50,HOP-62,0.407 µM
same,CC50,HOP-62; [8],> 100 µM
same,TGI,HOP-62; read-out: pTGI (converted),5.01 µM
same,GI50,NCI-H226,11.5 µM
same,CC50,NCI-H226; [8],64.6 µM
same,TGI,NCI-H226; read-out: pTGI (converted),26.9 µM
same,GI50,HCC 2998,4.57 µM
same,CC50,HCC 2998; [8],> 100 µM
same,TGI,HCC 2998; read-out: pTGI (converted),29.5 µM
same,GI50,HCT-116,1.17 µM
same,CC50,HCT-116; [8],> 100 µM
same,TGI,HCT-116; read-out: pTGI (converted),47.9 µM
same,GI50,HT-29,1.86 µM
same,CC50,HT-29; [8],63.1 µM
same,TGI,HT-29; read-out: pTGI (converted),7.41 µM
same,GI50,KM12,1.26 µM
same,CC50,KM12; [8],34.7 µM
same,TGI,KM12; read-out: pTGI (converted),7.08 µM
same,GI50,SF-268,2.04 µM
same,CC50,SF-268; [8],> 100 µM
same,TGI,SF-268; read-out: pTGI (converted),66.1 µM
same,GI50,SF-295; read-out: GI50,0.76 µM
same,GI50,SF-295; read-out: pGI50 (converted),0.759 µM
same,TGI,SF-295; read-out: pTGI (converted),2.75 µM
same,GI50,SNB-19,1.45 µM
same,CC50,SNB-19; [8],> 100 µM
same,TGI,SNB-19; read-out: pTGI (converted),> 100 µM
same,GI50,SNB-75,0.138 µM
same,CC50,SNB-75; [8],93.3 µM
same,TGI,SNB-75; read-out: pTGI (converted),8.91 µM
same,GI50,U-251,0.417 µM
same,CC50,U-251; [8],> 100 µM
same,TGI,U-251; read-out: pTGI (converted),63.1 µM
same,GI50,LOX IMVI,0.977 µM
same,CC50,LOX IMVI; [8],> 100 µM
same,TGI,LOX IMVI; read-out: pTGI (converted),50.1 µM
same,GI50,M14,0.525 µM
same,CC50,M14; [8],> 100 µM
same,TGI,M14; read-out: pTGI (converted),4.37 µM
same,GI50,MDA-MB-435,1.45 µM
same,CC50,MDA-MB-435; [8],> 100 µM
same,TGI,MDA-MB-435; read-out: pTGI (converted),47.9 µM
same,GI50,NCI-H322M,12.9 µM
same,CC50,NCI-H322M; [8],> 100 µM
same,TGI,NCI-H322M; read-out: pTGI (converted),> 100 µM
same,GI50,NCI-H460,1.66 µM
same,CC50,NCI-H460; [8],> 100 µM
same,TGI,NCI-H460; read-out: pTGI (converted),> 100 µM
same,GI50,SK-MEL-2,0.692 µM
same,CC50,SK-MEL-2; [8],> 100 µM
same,TGI,SK-MEL-2; read-out: pTGI (converted),12.9 µM
same,GI50,SK-MEL-5,1.15 µM
same,CC50,SK-MEL-5; [8],5.25 µM
same,TGI,SK-MEL-5; read-out: pTGI (converted),2.45 µM
same,GI50,[1]; UACC-257,1.74 µM
same,CC50,"[1]; UACC-257, read-out: pLC50 (the source's name) (converted)",> 100 µM
same,TGI,"[1]; UACC-257, read-out: pTGI (converted)",8.13 µM
same,GI50,[2]; UACC-62,0.316 µM
same,CC50,"[2]; UACC-62, read-out: pLC50 (the source's name) (converted)",77.6 µM
same,TGI,"[2]; UACC-62, read-out: pTGI (converted)",2.09 µM
same,GI50,[3]; OVCAR-3,4.79 µM
same,CC50,"[3]; OVCAR-3, read-out: pLC50 (the source's name) (converted)",> 100 µM
same,TGI,"[3]; OVCAR-3, read-out: pTGI (converted)",42.7 µM
same,GI50,[4]; OVCAR-4,4.27 µM
same,CC50,"[4]; OVCAR-4, read-out: pLC50 (the source's name) (converted)",> 100 µM
same,TGI,"[4]; OVCAR-4, read-out: pTGI (converted)",> 100 µM
same,GI50,[5]; OVCAR-8,11.2 µM
same,CC50,"[5]; OVCAR-8, read-out: pLC50 (the source's name) (converted)",> 100 µM
same,TGI,"[5]; OVCAR-8, read-out: pTGI (converted)",77.6 µM
same,GI50,[6],9.55 µM
same,CC50,[6]; [8],> 100 µM
same,TGI,[6]; read-out: pTGI (converted),69.2 µM
same,GI50,SK-OV-3,3.02 µM
same,LC50,SK-OV-3,> 100 µM
same,TGI,SK-OV-3; read-out: pTGI (converted),72.4 µM
same,GI50,786-0,0.186 µM
same,LC50 (concentration killing 50% of cells),786-0,> 100 µM
same,GI50,A498,6.03 µM
same,CC50,A498; [8],89.1 µM
same,TGI,A498; read-out: pTGI (converted),38.9 µM
same,GI50,ACHN,0.776 µM
same,LC50 (concentration killing 50% of cells),ACHN,> 100 µM
same,TGI,ACHN; read-out: pTGI (converted),55 µM
same,GI50,CAKI-1,2.29 µM
same,LC50,CAKI-1,> 100 µM
same,TGI,CAKI-1; read-out: pTGI (converted),21.9 µM
same,GI50,RXF 393,0.0302 µM
same,LC50,RXF 393,8.71 µM
same,TGI,RXF 393; read-out: pTGI (converted),0.12 µM
same,GI50,SN12C,6.92 µM
same,LC50,SN12C,> 100 µM
same,TGI,SN12C; read-out: pTGI (converted),91.2 µM
same,GI50,TK-10,3.72 µM
same,LC50,TK-10,> 100 µM
same,TGI,TK-10; read-out: pTGI (converted),64.6 µM
same,GI50,[7]; UO-31,0.437 µM
same,LC50,[7]; UO-31,> 100 µM
same,TGI,"[7]; UO-31, read-out: pTGI (converted)",7.24 µM
same,GI50,PC-3,0.575 µM
same,LC50,PC-3,> 100 µM
same,TGI,PC-3; read-out: pTGI (converted),67.6 µM
same,GI50,MCF7,0.741 µM
same,LC50,MCF7,> 100 µM
same,TGI,MCF7; read-out: pTGI (converted),42.7 µM
same,GI50,MDA-MB-231,1.12 µM
same,LC50,MDA-MB-231,> 100 µM
same,TGI,MDA-MB-231; read-out: pTGI (converted),28.2 µM
same,GI50,BT-549,1.55 µM
same,CC50,BT-549; [8],> 100 µM
same,TGI,BT-549; read-out: pTGI (converted),39.8 µM
same,GI50,MDA-MB-468,1.02 µM
same,LC50,MDA-MB-468,> 100 µM
same,TGI,MDA-MB-468; read-out: pTGI (converted),14.1 µM
